Molecules are shown by their SMILES.

Assay [1] deals with T1, Cathepsin B (Homo sapiens, UniProt P07858). Description: Reversible inhibition of human recombinant cathepsin B assessed as formation of fluorescent degradation product AMC using Z-Arg-Arg-AMC as substrate by Michaelis-Menten method. A digest of the protocol: (§1)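 Recombinant human catB (133 pM) preactivated 5 min at 37 °C in 100 mM phosphate pH 6.0, 0.1% PEG 8000, 5 mM DTT, 1.5 mM EDTA, 5% DMSO. Initial hydrolysis rates taken across Z-Arg-Arg-AMC (60, 180, 360 µM, as added) and inhibitor (0–70 µM, as added). AMC read ex 380/em 460 nm at 37 °C. Duplicates, two independent runs. β fitted for ES-complex binding.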

Assay [2] addresses T1, Cathepsin B. Description: Inhibition of human recombinant cathepsin B assessed as factor by which the product formation changes when the inhibitor binds to the enzyme-substrate complex using Z-Arg-Arg-AMC as substrate by fluorescence microplate assay. The essentials:
as §1

The target of assay [3] is Procathepsin L (Homo sapiens) (UniProt P07711). Briefly: Inhibition of human recombinant cathepsin L expressed in Escherichia coli assessed as formation of fluorescent degradation product AMC using Z-Phe-Arg-AMC as substrate at 50 uM by fluorescence microplate assay.
Procathepsin L (Homo sapiens), sequence (P07711 114-333 limits assumed): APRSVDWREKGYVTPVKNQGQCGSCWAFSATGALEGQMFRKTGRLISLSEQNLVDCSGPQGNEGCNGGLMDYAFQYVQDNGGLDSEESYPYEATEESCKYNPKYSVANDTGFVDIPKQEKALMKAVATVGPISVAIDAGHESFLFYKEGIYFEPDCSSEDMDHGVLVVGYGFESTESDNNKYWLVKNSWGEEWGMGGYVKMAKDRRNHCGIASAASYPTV
The target in assay [4] is T1, Cathepsin B. Briefly: Mixed-type inhibition of human recombinant cathepsin B assessed as formation of fluorescent degradation product AMC using Z-Arg-Arg-AMC as substrate by Michaelis-Menten method. The essentials: as §1
The target of assay [5] is T2, Pro-cathepsin H (Homo sapiens) (UniProt P09668).
T2 sequence (whole entry): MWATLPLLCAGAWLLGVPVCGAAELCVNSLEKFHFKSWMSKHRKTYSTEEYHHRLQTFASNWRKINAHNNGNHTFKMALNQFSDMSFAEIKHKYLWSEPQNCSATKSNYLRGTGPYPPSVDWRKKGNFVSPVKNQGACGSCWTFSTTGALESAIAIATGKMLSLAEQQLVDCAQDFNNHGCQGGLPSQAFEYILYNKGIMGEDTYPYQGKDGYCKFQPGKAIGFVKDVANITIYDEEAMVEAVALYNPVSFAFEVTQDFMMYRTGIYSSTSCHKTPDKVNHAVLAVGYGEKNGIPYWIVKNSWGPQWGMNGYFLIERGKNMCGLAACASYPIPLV
Description: Inhibition of native cathepsin H isolated from human liver assessed as formation of fluorescent degradation product AMC using Arg-AMC as substrate at 50 uM by fluorescence microplate assay.

`O=C(O)CSc1nc(SCc2ccccc2)nc(=O)[nH]1`: the Ki (commonly a dissociation constant, usually derived from enzyme kinetics or from competition with a known ligand) stood at 560 µM at Cathepsin B [1] and 351 µM on Cathepsin B [4]. In addition, the fold change (FC) at Cathepsin B [2] was determined as 0. Besides, the inhibition (as a rule, the change of the read-out against control, counted positive when it falls) in assay [3] was -2.36%; in assay [5], 6.89%.

On to `CCCCSc1nc(SCc2ccccc2)nc(=O)[nH]1`, for which the results for the Ki at Cathepsin B [1] and at Cathepsin B [4] were 70.6 µM and 14.8 µM, respectively. Further, at Cathepsin B [2], the fold change (FC) came to 0. For the same molecule, the inhibition in assay [3] is 9.33%; in assay [5] it was -1.81%.

For the origin of these results see ChEMBL document CHEMBL1833856, “Discovery and kinetic evaluation of 6-substituted 4-benzylthio-1,3,5-triazin-2(1H)-ones as inhibitors of cathepsin B” (Eur J Med Chem, 2011).
